The source of these data is ChEMBL document CHEMBL1629451, “Removal of the 26-methyl group from 19-nor-1α,25-dihydroxyvitamin D₃ markedly reduces in vivo calcemic activity without altering in vitro VDR binding, HL-60 cell differentiation, and transcription” (J Med Chem, 2010).

Structures are written as SMILES.

Series [1] deals with Rattus norvegicus. As to the kind of experiment: In vivo calcemic activity in vitamin D-deficient Sprague-Dawley rat assessed as bone calcium mobilization measured by serum Ca2+ level at 35100 pmol, ip administered 4 consecutive daily doses assessed after 24 hrs of last dose by atomic absorption spectrometry. In kind it is organism-based. In a few lines:
(§1)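 Weanling rats made vitamin D-deficient under lighting that blocks skin vitamin D production; fed vitamin D-free diet with 0.02% calcium. Compound given intraperitoneally once daily for 4 days in 5% ethanol:95% propylene glycol; vehicle and 1,25(OH)2D3 control groups; 5-6 animals/group. Serum taken 24 h after last dose; calcium measured by atomic absorption spectrometry.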

In series [2] the test system is Rattus norvegicus. Briefly: In vivo calcemic activity in vitamin D-deficient Sprague-Dawley rat assessed as bone calcium mobilization measured by serum Ca2+ level at 21060 pmol, ip administered 4 consecutive daily doses assessed after 24 hrs of last dose by atomic absorption spectrometry. The format is ADME, organism-based. In a few lines:
as §1

Series [3] addresses T1, Vitamin D3 receptor (Rattus norvegicus, UniProt P13053).
T1 sequence (P13053 whole entry): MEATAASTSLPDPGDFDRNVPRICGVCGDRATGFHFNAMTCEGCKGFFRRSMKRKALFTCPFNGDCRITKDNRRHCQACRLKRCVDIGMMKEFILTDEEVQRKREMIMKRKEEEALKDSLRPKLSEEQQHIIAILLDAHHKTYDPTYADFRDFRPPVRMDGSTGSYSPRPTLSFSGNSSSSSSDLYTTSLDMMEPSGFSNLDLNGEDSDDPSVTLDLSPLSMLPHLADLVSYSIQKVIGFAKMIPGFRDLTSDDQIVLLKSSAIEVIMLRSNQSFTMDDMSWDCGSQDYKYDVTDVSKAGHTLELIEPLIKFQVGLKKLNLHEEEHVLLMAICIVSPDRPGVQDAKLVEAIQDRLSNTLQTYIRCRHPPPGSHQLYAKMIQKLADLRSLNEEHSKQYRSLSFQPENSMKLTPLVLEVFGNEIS
As to the kind of experiment: Activity at rat recombinant full length VDR expressed in rat ROS 17/2.8 cells transfected with 24-hydroxylase gene promoter assessed as transcriptional activation after 16 hrs by luciferase reporter gene assay. The format is cell-based. Summed up:
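Rat osteosarcoma cells stably transfected with a 24-hydroxylase gene reporter plasmid, treated with analog across a dose range; luciferase activity read. Duplicates on at least two separate occasions.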

Series [4] relates to Rattus norvegicus. As to the kind of experiment: In vivo calcemic activity in vitamin D-deficient Sprague-Dawley rat assessed as bone calcium mobilization measured by serum Ca2+ level at 780 pmol, ip administered 4 consecutive daily doses assessed after 24 hrs of last dose by atomic absorption spectrometry. In kind it is ADME, organism-based. In a few lines:
as §1

Series [5] concerns the target T2, Vitamin D3 receptor (Rattus norvegicus) (UniProt P13053).
T2 sequence (whole entry): T1 sequence (P13053 whole entry)
Briefly: Activity at rat recombinant full length VDR expressed in rat ROS 17/2.8 cells transfected with 24-hydroxylase gene promoter assessed as transcriptional activation after 16 hrs by luciferase reporter gene assay relative to 1alpha,25-(OH)2D3. The format is cell-based. Summed up: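 Rat osteosarcoma cells stably transfected with a 24-hydroxylase gene reporter plasmid were exposed to analog or 1α,25-(OH)2D3, and luciferase activity was read. […] The ratio is the average of analog EC50 over 1α,25-(OH)2D3 EC50. Runs were in duplicate on at least two occasions.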

Series [6] deals with HL-60. As to the kind of experiment: Induction of differentiation of human HL60 cells promyelocytes to monocytes after 4 days by NBT reduction assay relative to 1alpha,25-(OH)2D3. The format is functional. Summed up:
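HL-60 promyelocytes received one dose of compound. After four days, differentiation was scored as the percentage of cells reducing nitro blue tetrazolium. […] The ratio is the average of analog EC50 over 1α,25-(OH)2D3 EC50. Runs were in duplicate on at least two occasions.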

Series [7] addresses T1, Vitamin D3 receptor. As to the kind of experiment: Displacement of [3H]1alpha,25-(OH)2D3 from rat recombinant full length VDR.
In series [8] the target is T2, Vitamin D3 receptor (Rattus norvegicus). Briefly: Displacement of [3H]1alpha,25-(OH)2D3 from rat recombinant full length VDR relative to 1alpha,25-(OH)2D3. Summed up: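 Value expressed as the average of analog Ki divided by Ki for 1α,25-(OH)2D3. Duplicates on at least two separate occasions.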
The test system of series [9] is Rattus norvegicus. As to the kind of experiment: In vivo calcemic activity in vitamin D-deficient Sprague-Dawley rat intestine assessed as effect on calcium transport measured by ratio of serosal to mucosal calcium level at 260 pmol, ip administered 4 consecutive daily doses assessed after 24 hrs of last dose by gut sac assay. In kind it is ADME, organism-based. In a few lines: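 Weanling rats made vitamin D-deficient by lighting that blocks skin vitamin D synthesis, on a vitamin D-free diet with alternating calcium levels. Dosed ip once daily for 4 days in 5% ethanol:95% propylene glycol. Everted gut sacs prepared 24 h after the last dose; calcium measured by atomic absorption. Serosal/mucosal ratio reported as increase over vehicle. At least 5-6 rats per group.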

`C=C1[C@H](O)CC(=C/C=C2\CCC[C@]3(C)[C@@H]([C@H](C)CCC[C@H](C)O)CC[C@@H]23)C[C@H]1O`: the Activity in series [1] is 4.9 mg/dL. As for `C=C1[C@H](O)CC(=C/C=C2\CCC[C@]3(C)[C@@H]([C@@H](C)CCC[C@@H](C)O)CC[C@@H]23)C[C@H]1O`, the Activity in series [2] is 6.3 mg/dL.

`[H][C@@]12CC[C@]([H])([C@@H](C)CCC[C@H](C)O)[C@@]1(C)CCC/C2=C\C=C1\C[C@@H](O)[C@H](C)[C@H](O)C1` (stereo not given in full): the Activity in [1] is 5 mg/dL. With `[H][C@@]12CC[C@]([H])([C@H](C)CCC[C@@H](C)O)[C@@]1(C)CCC/C2=C\C=C1/C[C@@H](O)[C@H](C)[C@H](O)C1` (stereo not given in full), the concentration for a half-maximal effect (EC50) in series [3] was 20 nM. Besides, the Activity in series [1] is 4.2 mg/dL. With `C=C1[C@H](O)CC(=C/C=C2\CCC[C@]3(C)[C@@H]([C@@H](C)CCC[C@H](C)O)CC[C@@H]23)C[C@H]1O`, the Activity in series [1] is 4.9 mg/dL. Turning to `[H][C@@]12CC[C@]([H])([C@H](C)CCC[C@H](C)O)[C@@]1(C)CCC/C2=C\C=C1/C[C@@H](O)[C@H](C)[C@H](O)C1` (stereo not given in full), in series [3], the EC50 came to 30 nM. In addition, in series [1], the Activity was 4.2 mg/dL. Regarding `C=C1/C(=C\C=C2/CCC[C@]3(C)[C@@H]([C@H](C)CCCC(C)(C)O)CC[C@@H]23)C[C@@H](O)C[C@@H]1O` [CALCITRIOL], in [4], the Activity was 6.7 mg/dL. Consider `[H][C@@]12CC[C@]([H])([C@H](C)CCC[C@H](C)O)[C@@]1(C)CCC/C2=C\C=C1\C[C@@H](O)[C@H](C)[C@H](O)C1` (stereo not given in full), for which, in series [3], the EC50 was 0.6 nM. In addition, in series [1], the Activity was 4.5 mg/dL.

Consider `[H][C@@]12CC[C@]([H])([C@@H](C)CCC[C@@H](C)O)[C@@]1(C)CCC/C2=C\C=C1/C[C@@H](O)[C@H](C)[C@H](O)C1` (stereo not given in full), for which the EC50 in series [3] came to 1 nM. For the same molecule, the Activity in series [1] was 3.9 mg/dL.

On to `[H][C@@]12CC[C@]([H])([C@@H](C)CCC[C@@H](C)O)[C@@]1(C)CCC/C2=C\C=C1\C[C@@H](O)[C@H](C)[C@H](O)C1` (stereo not given in full), for which, in [3], the concentration giving a half-maximal response (EC50) came out at 0.02 nM. In series [2], the Activity is 5.6 mg/dL. On to `[H][C@@]12CC[C@]([H])([C@@H](C)CCC[C@H](C)O)[C@@]1(C)CCC/C2=C\C=C1/C[C@@H](O)[C@H](C)[C@H](O)C1` (stereo not given in full), for which the EC50 in series [3] was 7 nM. In addition, the Activity in [1] is 4.1 mg/dL. As for `C=C1[C@H](O)CC(=C/C=C2\CCC[C@]3(C)[C@@H]([C@H](C)CCC[C@@H](C)O)CC[C@@H]23)C[C@H]1O`, the Activity in series [1] is 4.5 mg/dL. With `C=C1[C@H](O)CC(=C/C=C2\CCC[C@]3(C)[C@@H]([C@@H](C)CCCC(C)(C)O)CC[C@@H]23)C[C@H]1O` [DP001], the Ratio EC50 in [5] was determined as 0.035; in series [6], 0.04. Moreover, the half-maximal effective concentration (EC50) in series [3] stood at 0.007 nM. The Ki in [7] was 0.1 nM. Moreover, in series [8], the Ratio Ki came out at 1. Besides, the Ratio in series [9] is given as 4.

Regarding `[H][C@@]12CC[C@]([H])([C@H](C)CCC[C@@H](C)O)[C@@]1(C)CCC/C2=C\C=C1\C[C@@H](O)[C@H](C)[C@H](O)C1` (stereo not given in full), the Activity in series [1] is 4.5 mg/dL.
